Each structure is given as a SMILES string. In all, about 360,000 compounds went through this assay and about 890 (0.25%) were called active. This is one part of a sample in which actives are shown more often than they occur.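 How the source made its calls: active means inhibition at 20 µM, scaled per plate between control wells, above about 37% (limit read from the data); inactive means the rest.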

Inhibition data for 5 compounds are collected here from PubChem BioAssay AID588621 (Sanford-Burnham Center for Chemical Genomics, 2011).

Sequence of Tyrosine-protein phosphatase non-receptor type 5 (Homo sapiens) (P54829 whole entry, looked up): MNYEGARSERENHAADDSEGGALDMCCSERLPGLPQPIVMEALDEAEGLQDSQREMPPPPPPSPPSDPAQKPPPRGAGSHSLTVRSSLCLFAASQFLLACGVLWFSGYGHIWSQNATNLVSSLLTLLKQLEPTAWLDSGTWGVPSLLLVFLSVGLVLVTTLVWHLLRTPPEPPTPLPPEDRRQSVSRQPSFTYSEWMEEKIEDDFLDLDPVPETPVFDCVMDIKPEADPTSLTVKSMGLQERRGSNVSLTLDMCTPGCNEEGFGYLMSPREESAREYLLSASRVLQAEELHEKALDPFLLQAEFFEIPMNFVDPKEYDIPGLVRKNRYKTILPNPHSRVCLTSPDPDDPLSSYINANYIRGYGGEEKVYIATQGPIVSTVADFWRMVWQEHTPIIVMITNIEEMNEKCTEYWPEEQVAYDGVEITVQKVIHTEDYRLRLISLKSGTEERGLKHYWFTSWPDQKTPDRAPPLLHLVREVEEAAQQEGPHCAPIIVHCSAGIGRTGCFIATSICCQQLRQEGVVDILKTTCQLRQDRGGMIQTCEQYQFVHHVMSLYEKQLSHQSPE

The target in the assay is Tyrosine-protein phosphatase non-receptor type 5 (Homo sapiens) (UniProt P54829). Kind of assay: inhibition of human PTPN5 enzyme activity – biochemical, fluorescence intensity, uHTS, primary screen (AID 588621).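 Further: 0% = DMSO with enzyme and substrate and 100% = substrate only without enzyme.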 The following applies: recombinant STEP, OMFP fluorogenic substrate, at 20 µM, hits give high values. The method in brief:
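medium = Bis-Tris buffer pH 6.0, 2.5 mM DTT, 0.005% Tween 20 | test system = STEP (striatal-enriched tyrosine phosphatase) enzyme, cell-free | measure = normalized % inhibition | compound dosing = 20 µM, 1% DMSO | also added = 25 µM OMFP | schedule = reaction 20 min, ambient temperature | measured by = fluorescence read at 480 nm ex / 540 nm em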
For orientation: inhibition means the relative decrease from the control value, in per cent. In the case of `COc1ccc(N2C(=O)/C(=C/c3ccco3)C(=O)NC2=S)cc1`, the inhibition is 63.7% (active). The figure for `COc1ccc(-n2c(-c3ccccc3)nc3ccccc3c2=O)cc1` is -0.9% (inactive); for `O=C(c1cc2nc(-c3ccccc3)cc(-c3ccccc3)n2n1)N1CCC2(CC1)OCCO2` it is 0.4% (inactive). As to `CC1CC=CCC12C(=O)NC(=S)NC2=O` (stereo not given), the inhibition was 0% (inactive).

Regarding `CN(C)CCN(CC1CCCN(Cc2ccccc2F)C1)C(=O)Cc1ccc(F)c(F)c1` (stereo not given), the inhibition is -2% (inactive).
